Key:
MV4-11 [1] = assay: Antiproliferative activity against human MV4-11 cells assessed as inhibition of cell growth incubated for 72 hrs by Celltiter-Glo luminescent assay; format: functional, cell-based; conditions: MV4-11, 72 h
How it was run: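 Cells seeded in growth medium and held overnight at 37 °C; medium-only wells served as background. DMSO stocks were diluted in medium to 3× final and added; cells incubated 72 h at 37 °C, 5% CO2. Viability read by CellTiter-Glo luminescence after 60 min at room temperature. IC50 from curve fit, mean of duplicate.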

[2] = biological target: CDK9/cyclin T1 (Homo sapiens) (UniProt O60563+P50750); assay: Inhibition of CDK9/Cyclin T1 (unknown origin) assessed as enzyme activity at 1 uM preincubated for 20 mins followed by ATP addition and measured after 120 mins in presence of [33P-gamma] ATP by hotspot kinase assay relative to control; format: protein-complex assay; set-up: scale not given: the % may be the effect or the level left; conditions: time 140.0 min
How it was run: (§1)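 Radiometric filter-binding kinase assay, buffer pH 7.5 with 10 mM MgCl2 and 1% DMSO. Compound tested at a single 1.0 μM, preincubated 20 min at 25 °C. Reaction started with ATP/[γ-33P]ATP at 10 μM final, run 120 min at 25 °C. Remaining % enzyme activity reported, n=2.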

CDK9/cyclin T1 = CDK9/cyclin T1 (Homo sapiens, UniProt P50750); assay: Inhibition of CDK9/Cyclin T1 (unknown origin) preincubated for 20 mins followed by ATP addition and measured after 120 mins in presence of [33P-gamma] ATP by hotspot kinase assay; format: protein-complex assay
CDK9/cyclin T1, sequence (O60563 whole entry): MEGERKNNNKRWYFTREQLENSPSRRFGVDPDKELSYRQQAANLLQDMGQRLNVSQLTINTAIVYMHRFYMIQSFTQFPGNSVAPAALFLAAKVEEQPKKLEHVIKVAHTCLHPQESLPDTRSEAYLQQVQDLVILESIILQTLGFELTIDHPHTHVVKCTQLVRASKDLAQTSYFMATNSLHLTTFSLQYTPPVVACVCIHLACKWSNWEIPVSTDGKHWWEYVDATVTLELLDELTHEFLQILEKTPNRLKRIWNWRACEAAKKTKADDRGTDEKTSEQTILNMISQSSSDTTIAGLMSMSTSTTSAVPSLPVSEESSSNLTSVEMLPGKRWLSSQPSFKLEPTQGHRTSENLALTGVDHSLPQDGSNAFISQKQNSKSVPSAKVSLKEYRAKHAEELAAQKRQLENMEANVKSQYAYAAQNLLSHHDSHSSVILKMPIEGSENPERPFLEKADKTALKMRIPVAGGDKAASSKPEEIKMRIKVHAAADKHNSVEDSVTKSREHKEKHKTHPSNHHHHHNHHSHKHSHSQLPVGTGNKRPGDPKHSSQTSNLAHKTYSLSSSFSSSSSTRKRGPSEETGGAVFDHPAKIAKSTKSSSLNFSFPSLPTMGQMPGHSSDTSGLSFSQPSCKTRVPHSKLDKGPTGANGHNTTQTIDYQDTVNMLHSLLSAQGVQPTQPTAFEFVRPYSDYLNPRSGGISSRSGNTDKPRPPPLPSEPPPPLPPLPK
CDK9/cyclin T1, sequence (P50750 whole entry): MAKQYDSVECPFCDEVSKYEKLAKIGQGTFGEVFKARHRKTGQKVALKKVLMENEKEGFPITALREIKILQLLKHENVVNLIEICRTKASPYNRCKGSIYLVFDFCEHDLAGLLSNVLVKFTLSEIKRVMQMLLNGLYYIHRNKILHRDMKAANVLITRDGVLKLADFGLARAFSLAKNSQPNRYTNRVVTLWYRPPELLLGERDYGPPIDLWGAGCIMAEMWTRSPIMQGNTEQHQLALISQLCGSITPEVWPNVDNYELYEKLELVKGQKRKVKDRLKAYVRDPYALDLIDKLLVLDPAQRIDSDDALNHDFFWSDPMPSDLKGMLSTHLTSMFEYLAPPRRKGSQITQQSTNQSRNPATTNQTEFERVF

CDK2/Cyclin A2 = CDK2/Cyclin A2 (Homo sapiens, UniProt P24941); assay: Inhibition of CDK2/Cyclin A (unknown origin) preincubated for 20 mins followed by ATP addition and measured after 120 mins in presence of [33P-gamma] ATP by hotspot kinase assay; format: protein-complex assay
How it was run: (§2)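 Radiometric filter-binding assay: kinase and substrate in 20 mM Hepes pH 7.5, 10 mM MgCl2, 1 mM EGTA, 0.02% Brij35, 0.02 mg/mL BSA, 0.1 mM Na3VO4, 2 mM DTT, 1% DMSO. Compound (top 1/10/27 μM, 3-fold serial dilutions) preincubated 20 min at 25 °C. ATP plus [γ-33P]ATP added to 10 μM final, reacted 120 min at 25 °C. IC50 from curve fit, duplicate mean.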

MV4-11 [3] = assay: Antitumor activity against human MV4-11 cells xenografted in Balb/c nude mouse assessed as reduction in tumor volume at 40 mg/kg, iv administered once daily for 21 days (reference value: 1.00 g); format: functional; conditions: time 21 day
[4] = biological target: CDK2/Cyclin A2 (Homo sapiens) (UniProt P24941+P20248); assay: Inhibition of CDK2/Cyclin A (unknown origin) assessed as enzyme activity at 1 uM preincubated for 20 mins followed by ATP addition and measured after 120 mins in presence of [33P-gamma] ATP by hotspot kinase assay relative to control; format: protein-complex assay; set-up: scale not given: the % may be the effect or the level left; conditions: time 140.0 min; how it was run: as §1
[5] = Metabolic stability in human liver microsomes assessed as half life at 1 uM incubated up to 60 mins in presence of NADPH by LC-MS/MS analysis; format: ADME, Microsome
How it was run: (§3)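 Liver microsomes (0.5 mg/mL) incubated at 37 °C with compound at 1.0 μM final, 3 mM MgCl2 and 1 mM NADPH in 100 mM PBS pH 7.4. Samples taken at 0, 5, 15, 30, 60 min; remaining parent measured by LC-MS/MS. k = −slope, T1/2 = 0.693/k, CLint = k/microsomal protein concentration. Midazolam served as control.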

[6] = Metabolic stability in monkey liver microsomes assessed as half life at 1 uM incubated up to 60 mins in presence of NADPH by LC-MS/MS analysis; format: ADME, Macaca mulatta, Microsome; conditions: rhesus monkey; how it was run: as §3
[7] = Metabolic stability in dog liver microsomes assessed as intrinsic clearance at 1 uM incubated up to 60 mins in presence of NADPH by LC-MS/MS analysis; format: ADME, Canis lupus familiaris, Microsome; conditions: read-out: CLH; how it was run: as §3
[8] = Metabolic stability in rat liver microsomes assessed as half life at 1 uM incubated up to 60 mins in presence of NADPH by LC-MS/MS analysis; format: ADME, Microsome; how it was run: as §3
[9] = Metabolic stability in dog liver microsomes assessed as half life at 1 uM incubated up to 60 mins in presence of NADPH by LC-MS/MS analysis; format: ADME, Canis lupus familiaris, Microsome; how it was run: as §3
[10] = Metabolic stability in rat liver microsomes assessed as intrinsic clearance at 1 uM incubated up to 60 mins in presence of NADPH by LC-MS/MS analysis; format: ADME, Microsome; conditions: read-out: CLH; how it was run: as §3
[11] = Metabolic stability in human liver microsomes assessed as intrinsic clearance at 1 uM incubated up to 60 mins in presence of NADPH by LC-MS/MS analysis; format: ADME, Microsome; conditions: read-out: CLH; how it was run: as §3
[12] = Metabolic stability in monkey liver microsomes assessed as intrinsic clearance at 1 uM incubated up to 60 mins in presence of NADPH by LC-MS/MS analysis; format: ADME, Macaca mulatta, Microsome; conditions: rhesus monkey, read-out: CLH; how it was run: as §3
[13] = biological target: Cyclin-dependent kinase 7/ cyclin H (Homo sapiens, UniProt P50613); assay: Inhibition of CDK7/Cyclin H (unknown origin) preincubated for 20 mins followed by ATP addition and measured after 120 mins in presence of [33P-gamma] ATP by hotspot kinase assay; format: protein-complex assay; how it was run: as §2
Cyclin-dependent kinase 7/ cyclin H, sequence (P51946 whole entry): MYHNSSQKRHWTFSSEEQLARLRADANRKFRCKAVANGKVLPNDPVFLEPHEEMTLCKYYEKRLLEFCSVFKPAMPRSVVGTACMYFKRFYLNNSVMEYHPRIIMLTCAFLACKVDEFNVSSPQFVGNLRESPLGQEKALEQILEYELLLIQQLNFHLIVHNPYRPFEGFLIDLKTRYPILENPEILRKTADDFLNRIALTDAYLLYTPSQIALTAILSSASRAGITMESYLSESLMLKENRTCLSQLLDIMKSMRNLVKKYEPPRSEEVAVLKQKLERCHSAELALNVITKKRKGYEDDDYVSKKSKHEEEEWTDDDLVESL
Cyclin-dependent kinase 7/ cyclin H, sequence (P50613 whole entry): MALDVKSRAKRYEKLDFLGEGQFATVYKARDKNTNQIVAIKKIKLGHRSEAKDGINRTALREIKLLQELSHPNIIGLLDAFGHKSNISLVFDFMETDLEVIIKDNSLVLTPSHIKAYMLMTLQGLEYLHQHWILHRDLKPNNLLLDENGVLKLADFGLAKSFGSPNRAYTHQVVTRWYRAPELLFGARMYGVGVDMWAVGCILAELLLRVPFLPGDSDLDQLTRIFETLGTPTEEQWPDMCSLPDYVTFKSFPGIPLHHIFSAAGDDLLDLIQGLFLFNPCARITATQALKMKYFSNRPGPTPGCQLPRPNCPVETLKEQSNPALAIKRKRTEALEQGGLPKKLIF

Homo sapiens = species: Homo sapiens; assay: Selectivity index, ratio of IC50 for CDK2/Cyclin A (unknown origin) to IC50 for CDK9/Cyclin T1 (unknown origin)
CDK9/Cyclin K = CDK9/Cyclin K (Homo sapiens, UniProt P50750); assay: Inhibition of CDK9/Cyclin K (unknown origin) preincubated for 20 mins followed by ATP addition and measured after 120 mins in presence of [33P-gamma] ATP by hotspot kinase assay; format: protein-complex assay
CDK9/Cyclin K, sequence (P50750 whole entry): as the sequence (P50750 whole entry) above
CDK9/Cyclin K, sequence (O75909 whole entry, further chain): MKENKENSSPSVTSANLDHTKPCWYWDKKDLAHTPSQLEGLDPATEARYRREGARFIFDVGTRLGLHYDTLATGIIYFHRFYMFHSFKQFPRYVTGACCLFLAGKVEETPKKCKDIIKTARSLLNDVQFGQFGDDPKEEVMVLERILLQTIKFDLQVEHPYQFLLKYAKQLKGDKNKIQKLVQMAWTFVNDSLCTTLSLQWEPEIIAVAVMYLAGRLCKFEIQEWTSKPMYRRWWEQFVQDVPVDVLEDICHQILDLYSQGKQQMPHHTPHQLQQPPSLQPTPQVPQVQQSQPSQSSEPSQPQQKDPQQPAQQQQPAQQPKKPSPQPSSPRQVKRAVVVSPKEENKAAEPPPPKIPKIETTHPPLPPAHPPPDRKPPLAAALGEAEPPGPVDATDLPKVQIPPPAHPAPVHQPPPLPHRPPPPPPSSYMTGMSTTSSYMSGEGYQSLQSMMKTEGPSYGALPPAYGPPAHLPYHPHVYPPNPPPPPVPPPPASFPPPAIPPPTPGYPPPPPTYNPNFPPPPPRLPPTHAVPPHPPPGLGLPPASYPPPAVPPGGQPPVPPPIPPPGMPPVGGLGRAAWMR
How it was run: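 HotSpot radioisotope filter-binding assay. Kinase and substrate were mixed at room temperature in 20 mM Hepes pH 7.5 with 10 mM MgCl2, 1 mM EGTA, 0.02% Brij35, 0.02 mg/mL BSA, 0.1 mM Na3VO4, 2 mM DTT and 1% DMSO. Compound was added in a 3-fold dilution series starting at 1, 10 or 27 μM and preincubated 20 min at 25 °C. ATP plus [γ-33P]ATP (10 μM final) was then added for 120 min at 25 °C. IC50 from curve fit, duplicate mean.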

Structure (SMILES)	IC50 (MV4-11 [1]) [nM]	IC50 (CDK9/cyclin T1) [nM]	IC50 (CDK2/Cyclin A2) [nM]	Activity [4] [%]	other results
COc1cccc(-c2ccnc(Nc3ccc4c(N5CCOCC5)c(C(C)=O)c(=O)oc4c3)n2)c1OC	5070	–	–	–	Activity [2]: 51.7%
COc1cc(F)ccc1-c1nc(Nc2ccc3c(N4CCN(C)CC4)c(C(C)=O)c(=O)oc3c2)ncc1Cl	1390	1.7	642	–	–
CCN1CCN(c2c(C(C)=O)c(=O)oc3cc(Nc4ncc(F)c(-c5ccc(F)cc5OC)n4)ccc23)CC1	550	1.2	305	–	–
COc1ccccc1-c1ccnc(Nc2ccc3c(N4CCCNCC4)cc(=O)oc3c2)n1	1680	11.7	2060	–	–
COc1ccccc1-c1ccnc(Nc2ccc3c(N4CCNCC4)cc(=O)oc3c2)n1	1340	25.3	3660	–	–
Nc1ccn([C@@H]2O[C@H](CO)[C@@H](O)[C@@H]2O)c(=O)n1 [CYTARABINE]	–	–	–	–	Activity (MV4-11 [3]): 0.26 g
COc1cc(F)ccc1-c1nc(Nc2ccc3c(N4CCN(C)CC4)c(C(C)=O)c(=O)oc3c2)ncc1F	400	1.5	336	–	–
CCC(=O)c1c(N2CCOCC2)c2ccc(Nc3ncc(F)c(-c4ccc(F)cc4OC)n3)cc2oc1=O	420	0.7	338	–	–
COc1ccccc1-c1ccnc(Nc2ccc3c(C)c(C(C)=O)c(=O)oc3c2)n1	10200	6.5	451	–	–
COc1cccc(F)c1-c1ccnc(Nc2ccc3c(N4CCOCC4)c(C(C)=O)c(=O)oc3c2)n1	520	13.7	–	58.7	–
Cc1ncc2n1-c1ccc(Cl)cc1C(c1ccccc1F)=NC2 [MIDAZOLAM]	–	–	–	–	half-life at 1 µM [5]: 12.1 min; half-life at 1 µM [6]: 6.29 min; microsomal CLint at 1 µM [7]: 1500 µL/min/mg; half-life at 1 µM [8]: 3.82 min; half-life at 1 µM [9]: 2.31 min; microsomal CLint at 1 µM [10]: 908 µL/min/mg; microsomal CLint at 1 µM [11]: 287 µL/min/mg; microsomal CLint at 1 µM [12]: 551 µL/min/mg
COc1ccccc1-c1cc(Nc2ccc3c(C)c(C(C)=O)c(=O)oc3c2)ncn1	> 10000	37.6	–	64.5	–
CCc1ccccc1-c1cc(Nc2ccc3c(N4CCOCC4)c(C(C)=O)c(=O)oc3c2)ncn1	–	–	–	–	Activity [2]: 90%
COc1ccc(-c2ccnc(Nc3ccc4c(N5CCOCC5)c(C(C)=O)c(=O)oc4c3)n2)c(OC)c1	820	54.2	–	46.3	–
CCc1ccccc1-c1ccnc(Nc2ccc3c(N4CCOCC4)c(C(C)=O)c(=O)oc3c2)n1	9840	66.5	–	40.5	–
CC(=O)c1c(C)c2ccc(Nc3nccc(-c4cccnc4)n3)cc2oc1=O	12900	184	1210	–	IC50 [13]: > 27000 nM; Ratio IC50 (Homo sapiens): 7; IC50 (CDK9/Cyclin K): 235 nM
COc1ccccc1-c1ccnc(Nc2ccc3c(N4CCOCC4)c(C(C)=O)c(=O)oc3c2)n1	1010	3.1	1280	–	–
CC(=O)c1c(N2CCOCC2)c2ccc(Nc3cc(-c4ccccc4C)ncn3)cc2oc1=O	–	–	–	–	Activity [2]: 92.2%
CC(=O)c1c(N2CCOCC2)c2ccc(Nc3cc(-c4ccccc4)ncn3)cc2oc1=O	–	–	–	–	Activity [2]: 104%
CC(=O)c1c(N2CCOCC2)c2ccc(Nc3cc(-c4ccccc4C(F)(F)F)ncn3)cc2oc1=O	–	–	–	–	Activity [2]: 106%

Structure (SMILES)	IC50 (MV4-11 [1]) [nM]	IC50 (CDK9/cyclin T1) [nM]	IC50 (CDK2/Cyclin A2) [nM]	Activity [4] [%]	other results
COc1ccccc1-c1cc(Nc2ccc3c(N4CCOCC4)c(C(C)=O)c(=O)oc3c2)ncn1	> 10000	210	3420	–	–
COc1cc(F)ccc1-c1nc(Nc2ccc3c(N4CCOCC4)cc(=O)oc3c2)ncc1F	3110	1.6	–	22	–
CC(=O)c1c(N2CCOCC2)c2ccc(Nc3nccc(-c4ccccc4C)n3)cc2oc1=O	–	489	–	–	–
COc1cc(F)ccc1-c1ccnc(Nc2ccc3c(N4CCCCC4)c(C(C)=O)c(=O)oc3c2)n1	730	6.5	–	73.1	–
COc1ccccc1-c1ccnc(Nc2ccc3c(N4CCOCC4)cc(=O)oc3c2)n1	4570	47.2	–	57.9	–
CC(=O)c1c(N2CCOCC2)c2ccc(Nc3nccc(-c4ccccc4C(F)(F)F)n3)cc2oc1=O	–	2490	–	–	–
CCN1CCN(c2c(C(C)=O)c(=O)oc3cc(Nc4nccc(-c5ccc(F)cc5OC)n4)ccc23)CC1	740	10.5	–	61.8	–
CCC(=O)c1c(N2CCOCC2)c2ccc(Nc3nccc(-c4ccc(F)cc4OC)n3)cc2oc1=O	430	3.6	1090	–	–
COc1cccc(-c2ccnc(Nc3ccc4c(N5CCOCC5)c(C(C)=O)c(=O)oc4c3)n2)c1	1490	18.4	–	54.1	–
COc1ccc(F)cc1-c1ccnc(Nc2ccc3c(N4CCOCC4)c(C(C)=O)c(=O)oc3c2)n1	1740	21.8	–	49.6	–
CC(=O)c1c(N2CCOCC2)c2ccc(Nc3nccc(-c4ccccc4[N+](=O)[O-])n3)cc2oc1=O	> 10000	2340	–	–	–
COc1cc(F)ccc1-c1ccnc(Nc2ccc3c(N4CCN(C)CC4)c(C(C)=O)c(=O)oc3c2)n1	520	16.4	–	74.8	–
COc1cc(F)ccc1-c1nc(Nc2ccc3c(N4CCCNCC4)c(C(C)=O)c(=O)oc3c2)ncc1F	420	1.6	496	–	–
COc1cc(F)ccc1-c1nc(Nc2ccc3c(N4CCOCC4)c(C(C)=O)c(=O)oc3c2)ncc1Cl	1010	3.6	401	–	–
CC(=O)c1c(N2CCOCC2)c2ccc(Nc3nccc(-c4ccccc4)n3)cc2oc1=O	–	228	–	–	–
COc1cc(F)ccc1-c1ccnc(Nc2ccc3c(N4CCOCC4)cc(=O)oc3c2)n1	2280	18.2	1330	–	–
CC(=O)c1c(N2CCOCC2)c2ccc(Nc3nccc(-c4c(F)cccc4F)n3)cc2oc1=O	> 10000	267	–	–	–
CCc1c(N2CCOCC2)c2ccc(Nc3nccc(-c4ccccc4OC)n3)cc2oc1=O	4720	67.3	10900	–	–
COc1ccc(-c2ccnc(Nc3ccc4c(N5CCOCC5)c(C(C)=O)c(=O)oc4c3)n2)cc1	6490	81.7	–	21.6	–
